Structures are written as SMILES. Activity calls are given as the source filed them. No cut-off for these calls is given here.

Data set [1] is described as follows: Ratio of drug level from brain to plasma in Sprague-Dawley rat at 10 mg/kg, po measured at 2 hrs. The format is ADME, organism-based. Details: dose 10 mg/kg, route oral. The settings on record: read-out: BPR. The essentials:
(§1)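 Rats fasted 12 h, then dosed orally by gavage or by bolus tail-vein injection at 2 ml/kg. Compound given as a 5 mg/ml solution in N-methyl-2-pyrrolidone/Tween 80/water (1:2:7). Samples taken at various times (n = 5) and stored at −70 °C. Plasma deproteinized with acetonitrile containing carbamazepine internal standard, then quantified by LC-MS/MS.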

Data set [2] is described as follows: Drug uptake in Sprague-Dawley rat brain at 10 mg/kg, po measured at 2 hrs. The format is ADME, organism-based. Details: dose 10 mg/kg, route oral. The settings on record: read-out: Drug uptake. The essentials:
as §1

Data set [3] can be described thus: Plasma concentration in Sprague-Dawley rat at 10 mg/kg, po measured at 2 hrs. The format is ADME, organism-based. Details: dose 10 mg/kg, route oral. The essentials: as §1
The nature of data set [4]: Plasma concentration in Sprague-Dawley rat at 10 mg/kg, po measured at 8 hrs. It is filed as ADME, organism-based. Details: dose 10 mg/kg, route oral. The essentials: as §1
Data set [5] is described as follows: AUClast in Sprague-Dawley rat at 10 mg/kg, po. It is filed as ADME, organism-based. Details: time 0 - last, dose 10 mg/kg, route oral. The settings on record: plasma.
The test system of data set [6] is Mus musculus. As to the kind of experiment: Antiobesity activity in B6.V/J ob/ob mouse assessed as change in lung weight at 50 mg/kg, po bid measured after 14 days (reference value: 0.143 +/- 0.013 g). The format is functional.
The test system of data set [7] is Mus musculus. The data set is described as follows: Antiobesity activity in B6.V/J ob/ob mouse assessed as change in kidney weight at 50 mg/kg, po bid measured after 14 days (reference value: 0.339 +/- 0.009 g). It is filed as functional.
Data set [8] concerns Mus musculus. The data set is described as follows: Antiobesity activity in B6.V/J ob/ob mouse assessed as change in kidney weight at 5 mg/kg, po bid measured after 14 days (reference value: 0.339 +/- 0.009 g). The format is functional.
Data set [9] concerns Mus musculus. The data set is described as follows: Antiobesity activity in B6.V/J ob/ob mouse assessed as change in spleen weight at 25 mg/kg, po bid measured after 14 days (reference value: 0.097 +/- 0.052 g). The format is functional.
Data set [10] deals with Mus musculus. As to the kind of experiment: Antiobesity activity in B6.V/J ob/ob mouse assessed as reduction of body weight gain at 50 mg/kg, po bid measured after 14 days. Details: dose 50 mg/kg. It is filed as functional, organism-based.
Data set [11] relates to Mus musculus. The data set is described as follows: Antiobesity activity in B6.V/J ob/ob mouse assessed as reduction of body weight gain at 50 mg/kg, po qd measured after 14 days. Details: dose 50 mg/kg. The format is functional, organism-based. The essentials: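 Male ob/ob mice (B6.V-Lep^ob/J) received oral doses once daily for 14 days, with vehicle control. Food intake and body weight gain were followed.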

Data set [12] has as its system Mus musculus. The data set is described as follows: Antiobesity activity in C57BL/6 mouse assessed as inhibition of body weight gain at 50 mg/kg, po qd measured after 14 days relative to vehicle-treated control. It is filed as functional. The following applies: C57BL/6, 336 h.
Data set [13] has as its system Mus musculus. The data set is described as follows: Antiobesity activity in B6.V/J ob/ob mouse assessed as inhibition of body weight gain at 50 mg/kg, ip measured after 12 hrs relative to vehicle-treated control. It is filed as functional. The following applies: route intraperitoneal.
In data set [14] the test system is Mus musculus. As to the kind of experiment: Antiobesity activity in B6.V/J ob/ob mouse assessed as inhibition of food intake at 50 mg/kg, ip measured up to 6 hrs relative to vehicle-treated control. It is filed as functional. The following applies: route intraperitoneal. The essentials: (§2)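 Male mice were acclimated 1 week at 23 ± 3 °C and 50 ± 20% humidity, then fasted 24 h. They were dosed once intraperitoneally with vehicle or compound: 50 mg/kg in C57BL/6, or 12.5, 25 or 50 mg/kg in B6.V-Lep^ob/J. Food intake was measured at 2, 6 and 12 h versus vehicle control.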

For data set [15], the system named is Mus musculus. The data set is described as follows: Antiobesity activity in B6.V/J ob/ob mouse assessed as inhibition of food intake at 50 mg/kg, ip measured up to 12 hrs relative to vehicle-treated control. The format is functional. The following applies: route intraperitoneal. The essentials: as §2
In data set [16] the test system is Mus musculus. The data set is described as follows: Antiobesity activity in B6.V/J ob/ob mouse assessed as inhibition of food intake at 50 mg/kg, ip measured up to 2 hrs relative to vehicle-treated control. The settings on record: route intraperitoneal. The format is functional. The essentials:
as §2

For data set [17], the system named is Mus musculus. The data set is described as follows: Antiobesity activity in B6.V/J ob/ob mouse assessed as inhibition of food intake at 25 mg/kg, ip measured up to 12 hrs relative to vehicle-treated control. It is filed as functional. The following applies: route intraperitoneal. The essentials:
as §2

Data set [18] relates to Mus musculus. The data set is described as follows: Antiobesity activity in B6.V/J ob/ob mouse assessed as inhibition of food intake at 12.5 mg/kg, ip measured up to 6 hrs relative to vehicle-treated control. The format is functional. The settings on record: route intraperitoneal. The essentials: as §2
The next data set addresses D(2) dopamine receptor (Homo sapiens, UniProt P14416). The data set is described as follows: Displacement of [3H]-methylspiperone from dopamine D2L receptor (unknown origin) after 60 mins. The essentials: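 Receptor membranes incubated at 27 °C, 60 min for D2L and 30 min for D3, with [3H]methylspiperone (0.2 nM for D2L, 0.25 nM for D3) and test compound at a range of concentrations. Buffer was 50 mM Tris-HCl pH 7.4, 10 mM MgCl2, 1 mM EDTA, 120 mM NaCl. Nonspecific binding defined with haloperidol (D2) or GR103691 (D3). IC50 obtained by nonlinear regression.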
A general note: Displacement assays read how much labelled ligand stays bound in the presence of the test substance.

The nature of data set [19]: Displacement of [3H]-YM-09151-2 from cloned dopamine D4.2 receptor (unknown origin) expressed in Sf9 cells after 60 mins. Details: species or system Homo sapiens. The essentials:
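Sf9 membranes with cloned D4.2 receptor incubated with 0.2 nM [3H]YM-09151-2 for 60 min at 27 °C in 50 mM Tris-HCl pH 7.4, 5 mM MgCl2, 5 mM EDTA, 5 mM KCl, 1.5 mM CaCl2. Clozapine defined nonspecific binding. Filtered on glass-fiber filters presoaked in 0.3% PEI.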

In data set [20] the target is 5-hydroxytryptamine receptor 7 (Homo sapiens, UniProt P34969). The data set is described as follows: Displacement of [3H]-LSD from human recombinant 5HT-7 receptor expressed in CHOK1 cell membranes after 120 mins. Details: species or system CHO-K1. The essentials:
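CHO-K1 membranes expressing human 5-HT7 incubated with 3 nM [3H]LSD for 120 min at 27 °C in 50 mM Tris-HCl pH 7.4, 10 mM MgSO4, 0.5 mM EDTA. Filtered on glass-fiber filters presoaked in 0.3% PEI. Methiothepin defined nonspecific binding.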

Data set [21] concerns the target T1, 5-hydroxytryptamine receptor 1A (Homo sapiens, UniProt P08908).
T1 sequence (P08908 whole entry): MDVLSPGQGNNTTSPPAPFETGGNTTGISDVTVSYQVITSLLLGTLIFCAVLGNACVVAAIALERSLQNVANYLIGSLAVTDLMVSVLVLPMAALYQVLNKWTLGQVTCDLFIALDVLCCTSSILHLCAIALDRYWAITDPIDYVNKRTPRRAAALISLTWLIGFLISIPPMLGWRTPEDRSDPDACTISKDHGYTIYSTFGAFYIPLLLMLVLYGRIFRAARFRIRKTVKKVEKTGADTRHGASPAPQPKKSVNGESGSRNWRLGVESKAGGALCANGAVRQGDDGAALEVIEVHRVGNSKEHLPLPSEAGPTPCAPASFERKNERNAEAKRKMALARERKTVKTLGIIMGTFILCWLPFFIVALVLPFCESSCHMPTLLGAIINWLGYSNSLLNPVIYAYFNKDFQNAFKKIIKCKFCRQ
As to the kind of experiment: Displacement from [3H]8-OH-DPAT from human recombinant 5HT-1A receptor expressed in HEK293 cells after 120 mins. The format is cell-based. The essentials:
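Membranes from HEK293-EBNA cells stably expressing recombinant human 5-HT1A. Incubated with 2 nM [3H]8-OH-DPAT and test compound at a range of concentrations in 50 mM Tris-HCl pH 7.4 with 5 mM MgSO4.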

Chain of D(2) dopamine receptor (P14416 whole entry): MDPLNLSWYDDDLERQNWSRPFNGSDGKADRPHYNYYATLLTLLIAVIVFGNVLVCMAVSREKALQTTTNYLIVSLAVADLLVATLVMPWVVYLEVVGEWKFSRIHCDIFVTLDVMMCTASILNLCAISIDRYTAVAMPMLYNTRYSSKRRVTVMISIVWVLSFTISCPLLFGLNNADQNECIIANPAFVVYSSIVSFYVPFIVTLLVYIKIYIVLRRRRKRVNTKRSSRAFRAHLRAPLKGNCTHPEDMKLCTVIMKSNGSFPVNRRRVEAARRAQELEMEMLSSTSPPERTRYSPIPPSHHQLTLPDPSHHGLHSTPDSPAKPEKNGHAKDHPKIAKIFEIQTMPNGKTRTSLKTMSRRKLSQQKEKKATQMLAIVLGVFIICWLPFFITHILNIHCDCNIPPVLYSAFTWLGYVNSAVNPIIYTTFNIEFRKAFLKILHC
Chain of 5-hydroxytryptamine receptor 7 (P34969 whole entry): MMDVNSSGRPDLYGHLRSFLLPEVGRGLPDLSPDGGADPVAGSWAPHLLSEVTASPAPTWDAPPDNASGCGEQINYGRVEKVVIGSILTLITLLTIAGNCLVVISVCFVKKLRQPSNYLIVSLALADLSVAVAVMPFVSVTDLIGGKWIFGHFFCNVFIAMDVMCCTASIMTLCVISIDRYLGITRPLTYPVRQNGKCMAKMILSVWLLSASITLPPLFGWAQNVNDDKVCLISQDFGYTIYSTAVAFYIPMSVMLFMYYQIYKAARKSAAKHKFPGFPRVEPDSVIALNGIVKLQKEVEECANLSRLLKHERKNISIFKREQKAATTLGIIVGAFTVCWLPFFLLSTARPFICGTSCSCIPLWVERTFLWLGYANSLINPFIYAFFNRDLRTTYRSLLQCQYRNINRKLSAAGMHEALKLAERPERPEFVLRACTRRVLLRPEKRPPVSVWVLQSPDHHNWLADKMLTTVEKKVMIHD

With `Cl.Clc1cccc(Nc2nc(Cc3ccccc3)nc3c2CCNCC3)c1`, the Kp at 2 h in data set [1] amounted to 0.66. In addition, the concentration at 2 h in data set [2] amounted to 29.2 ng/mL; in data set [3], 50 ng/mL. In data set [4], the concentration at 8 h worked out at 30 ng/mL. Besides, in data set [5], the area under the curve AUC(0-t) (usually exposure summed from dosing to a finite time, without extrapolation to infinity) is 375 ng·h/mL. For the same compound, the Activity is recorded as 0.14 g in the data set on Mus musculus [6], 0.35 g in the data set on Mus musculus [7], 0.329 g with Mus musculus [8] and 0.111 g in the data set with Mus musculus [9]. Moreover, the result with Mus musculus [10] was Active. The result with Mus musculus [11] was inactive. In addition, the inhibition in vivo (in general, the relative decrease from the control value, in per cent) at 50 mg/kg turned out to be 18.8% with Mus musculus [12]; 80.2% with Mus musculus [13]; 98.6% in the data set with Mus musculus [14]; 93.3% in the data set with Mus musculus [15]; 99.8% with Mus musculus [16]. Further, the inhibition in vivo at 25 mg/kg in the data set on Mus musculus [17] was determined as 77.8%. In the data set on Mus musculus [18], the inhibition in vivo at 12.5 mg/kg turned out to be 71%. In addition, the IC50 (usually the concentration needed to halve the response being measured) on D(2) dopamine receptor is 85.8 nM; in data set [19] it was 900 nM; in data set [20] it was 1000 nM; in [21], 1060 nM.

For the origin of these results see ChEMBL document CHEMBL2390866, “Novel pyrimidoazepine analogs as serotonin 5-HT(2A) and 5-HT(2C) receptor ligands for the treatment of obesity” (Eur J Med Chem, 2013).
